Assay [1] addresses 3-(3-hydroxydecanoyloxy)decanoate synthase (Pseudomonas aeruginosa (strain ATCC 15692 / PAO1 / 1C / PRS 101 / LMG12228)) (UniProt Q51559). The assay is described as follows: Modulation of Pseudomonas aeruginosa lacZ-fused rhlA expressed in Escherichia coli DH5alpha co-expressing Ptac-rhlR at 0.002 mM after 4 hrs by beta-galactosidase assay relative to control. The method in brief:
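E. coli DH5α carrying pECP61.5 (Ptac-rhlR plus PrhlA-lacZ) was grown overnight in LB with ampicillin 100 μg/ml and diluted to OD600 0.150. It was induced with 1 mM IPTG, and 2 μM C4-HSL plus compound or DMSO were added at OD600 1.0. Cultures were shaken 4 h at 37°C and β-galactosidase read in Miller units. Activity is % of solvent control, triplicates, ≥2 biological repeats, paired two-tailed t-test.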

For assay [2] the target is unchanged. The assay is described as follows: Modulation of Pseudomonas aeruginosa lacZ-fused rhlA expressed in Escherichia coli DH5alpha co-expressing Ptac-rhlR assessed as C4-AHL-induced effect at 0.33 mM after 4 hrs by beta-galactosidase assay relative to control. The method in brief: (§1)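 rhl reporter: E. coli DH5α carrying pECP61.5 (Ptac-rhlR, PrhlA-lacZ) was grown overnight in LB with ampicillin (100 μg/ml) only, then diluted to OD600 0.150. It was induced with 1 mM IPTG, and 2 μM C4-HSL plus compound or DMSO were added at OD600 1.0. Cultures were shaken 4 h at 37 °C. β-Galactosidase activity was read in Miller units as % of the solvent sample. Triplicates per biological replicate, at least two repeats; paired two-tailed t-test.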

The target is the same in assay [3]. The assay is described as follows: Modulation of Pseudomonas aeruginosa lacZ-fused rhlA expressed in Escherichia coli DH5alpha co-expressing Ptac-rhlR assessed as C4-AHL-induced effect at 0.17 mM after 4 hrs by beta-galactosidase assay relative to control. The method in brief: as §1
Assay [4] deals with T1, Acyl-homoserine-lactone synthase (Pseudomonas aeruginosa (strain ATCC 15692 / PAO1 / 1C / PRS 101 / LMG12228)) (UniProt P33883).
T1 sequence (whole entry): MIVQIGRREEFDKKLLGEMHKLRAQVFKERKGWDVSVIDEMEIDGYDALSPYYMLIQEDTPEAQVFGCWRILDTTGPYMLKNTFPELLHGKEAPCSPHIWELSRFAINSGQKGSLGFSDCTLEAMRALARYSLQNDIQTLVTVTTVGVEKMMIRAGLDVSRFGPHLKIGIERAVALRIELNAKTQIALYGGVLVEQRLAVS
The assay is described as follows: Modulation of Pseudomonas aeruginosa lacZ-fused lasI expressed in Escherichia coli DH5alpha co-expressing pBAD-lasR assessed as 3-oxo-C12-AHL-induced effect at 0.50 mM after 3 hrs by beta-galactosidase assay relative to control. The method in brief:
(§2)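 E. coli DH5α carrying pSC11 (PlasI-lacZ translational fusion) and pJN105L (PBAD-lasR) was grown overnight in LB with ampicillin (100 μg/ml) and gentamicin (15 μg/ml), then diluted to OD600 0.150. Arabinose (0.2% w/v), 3-oxo-C12-AHL (2 μM) and test compound or DMSO were added. Cultures were shaken 3 h at 37 °C. β-Galactosidase activity was read in Miller units and expressed as % of the solvent sample. Triplicates per biological replicate, repeated at least twice; paired two-tailed t-test.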

Assay [5] deals with T1, Acyl-homoserine-lactone synthase (Pseudomonas aeruginosa (strain ATCC 15692 / PAO1 / 1C / PRS 101 / LMG12228)). Description: Modulation of Pseudomonas aeruginosa lacZ-fused lasI expressed in Escherichia coli DH5alpha co-expressing pBAD-lasR assessed as 3-oxo-C12-AHL-induced effect at 0.33 mM after 3 hrs by beta-galactosidase assay relative to control. The method in brief:
as §2

Assay [6] has the same target. The assay is described as follows: Modulation of Pseudomonas aeruginosa lacZ-fused lasI expressed in Escherichia coli DH5alpha co-expressing pBAD-lasR assessed as 3-oxo-C12-AHL-induced effect at 0.17 mM after 3 hrs by beta-galactosidase assay relative to control. The method in brief: as §2
The target of assay [7] is 3-(3-hydroxydecanoyloxy)decanoate synthase (Pseudomonas aeruginosa (strain ATCC 15692 / PAO1 / 1C / PRS 101 / LMG12228)) (UniProt Q51559). Description: Modulation of Pseudomonas aeruginosa lacZ-fused rhlA expressed in Escherichia coli DH5alpha co-expressing Ptac-rhlR assessed as C4-AHL-induced effect at 0.67 mM after 4 hrs by beta-galactosidase assay relative to control. The method in brief:
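E. coli DH5α carrying pECP61.5 (Ptac-rhlR, PrhlA-lacZ), grown overnight in LB with ampicillin 100 μg/ml and diluted to OD600 0.150. At OD600 1.0, 1 mM IPTG, 2 μM C4-HSL and compound or DMSO were added. Cultures were shaken 4 h at 37 °C, then β-galactosidase was read in Miller units. Activity is % of solvent sample, from triplicates per biological replicate, with at least two repeats.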

The target of assay [8] is T1, Acyl-homoserine-lactone synthase (Pseudomonas aeruginosa (strain ATCC 15692 / PAO1 / 1C / PRS 101 / LMG12228)). The assay is described as follows: Modulation of Pseudomonas aeruginosa lacZ-fused lasI expressed in Escherichia coli DH5alpha co-expressing pBAD-lasR assessed as 3-oxo-C12-AHL-induced effect at 0.67 mM after 3 hrs by beta-galactosidase assay relative to control. The method in brief:
as §2

The target of assay [9] is 3-(3-hydroxydecanoyloxy)decanoate synthase (Pseudomonas aeruginosa (strain ATCC 15692 / PAO1 / 1C / PRS 101 / LMG12228)) (UniProt Q51559). Description: Modulation of Pseudomonas aeruginosa lacZ-fused rhlA expressed in Escherichia coli DH5alpha co-expressing Ptac-rhlR assessed as C4-AHL-induced effect at 0.50 mM after 4 hrs by beta-galactosidase assay relative to control. The method in brief: as §1

With `CCCC(=O)N[C@H]1CCOC1=O`, in assay [1], the Activity came to 100%.

On to `CCCCCCCCCCCCSC[C@@H]1CCC(=O)N1`, for which the Activity in assay [2] was found to be 106%; in assay [3] it was 103%; in assay [4], 18%; in assay [5], 32%; in [6], 52%; in [7], 106%. The results for the Activity in [8] and in assay [9] were 11% and 109%, respectively.

The values above are taken from ChEMBL document CHEMBL1817556, “Substituted lactam and cyclic azahemiacetals modulate Pseudomonas aeruginosa quorum sensing” (Bioorg Med Chem, 2011).
